Bioassay records as filed in PubChem BioAssay.
In the library only some 3.3% were active in any assay of this set; here they are far more common.
UHRF1 binding: human UHRF1 methylated DNA binding inhibitors | Q96T88 | UHRF1 binding to methylated oligo, TR-FRET | inhibition, % at 4.4 µM | 370,000 compounds, 0.75% hits | AID 687016; in the data active = inhibition above about 21%;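 note: UHRF1 SRA domain binding a hemimethylated CpG hairpin DNA probe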
Target sequence (Q96T88 whole entry, looked up, the tested form may be a part): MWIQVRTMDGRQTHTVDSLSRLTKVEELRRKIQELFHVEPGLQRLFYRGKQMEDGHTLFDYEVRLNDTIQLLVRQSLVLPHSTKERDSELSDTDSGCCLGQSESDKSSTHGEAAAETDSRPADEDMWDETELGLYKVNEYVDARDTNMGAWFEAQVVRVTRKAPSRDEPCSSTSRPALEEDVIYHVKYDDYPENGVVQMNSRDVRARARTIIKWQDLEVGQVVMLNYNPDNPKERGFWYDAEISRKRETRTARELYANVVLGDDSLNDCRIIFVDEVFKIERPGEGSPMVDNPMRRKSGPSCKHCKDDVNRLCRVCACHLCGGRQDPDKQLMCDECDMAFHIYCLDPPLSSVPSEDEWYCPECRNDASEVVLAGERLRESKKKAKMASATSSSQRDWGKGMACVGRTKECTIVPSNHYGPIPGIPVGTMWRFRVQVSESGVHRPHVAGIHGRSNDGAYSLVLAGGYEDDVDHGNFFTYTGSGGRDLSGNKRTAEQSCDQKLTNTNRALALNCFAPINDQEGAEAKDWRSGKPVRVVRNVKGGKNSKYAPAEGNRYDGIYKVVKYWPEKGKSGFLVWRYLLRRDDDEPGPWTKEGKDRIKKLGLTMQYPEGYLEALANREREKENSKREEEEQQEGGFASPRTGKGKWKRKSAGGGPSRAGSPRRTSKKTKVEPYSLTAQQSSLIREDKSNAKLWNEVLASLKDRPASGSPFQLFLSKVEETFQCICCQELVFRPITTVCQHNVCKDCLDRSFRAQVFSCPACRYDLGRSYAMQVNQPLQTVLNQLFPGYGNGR
LEDGF integ inh: blocks HIV-1 LEDGF/p75-dependent DNA integration; inhibition, % at 3.7 µM; TR-FRET IN-LEDGF/p75 DNA integration, Eu/Cy5; 370,000 compounds, 0.64% hits;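 active = inhibition above the screen-wide mean plus 3 SD, cut at about 13% in these data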;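 note: signal is the Cy5 over europium emission ratio at 671 and 618 nm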
TDP2 inh: TDP2 (human) inhibition, absorbance primary screen; recombinant TDP2, T5PNP hydrolysis, p-nitrophenol absorbance 415 nm; inhibition, % at 12.8 µM; 370,000 compounds, 0.34% hits; AID 720702; O95551;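 active = inhibition above the mean of all tested compounds plus 3 SD, set per campaign, cut at about 25% in these data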
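Material: recombinant human TDP2; quantity: TDP2 enzyme at 120 nM final; medium: Tris-HCl pH 7.5 with MgCl2; compound: single concentration, 12.8 µM nominal, with 1% DMSO; incubation: 2 h enzyme incubation at 37 °C; signal: epi absorbance; measure: percent inhibition; benchmarks: high control without enzyme, low control DMSO plus TDP2; repeats: singlicate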
SIAE inh: inhibitors of human sialic acid acetylesterase SIAE. Q9HAT2. SIAE FP-Rh probe binding, fluorescence polarization. inhibition, % at 9.66 µM. 370,000 compounds, 0.69% hits. AID 1053197;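 active = inhibition above a cutoff: mean of compounds within the control limits plus 3 SD of those, cut at about 17% in these data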
PRMT1 FP inh: blocks human protein arginine methyltransferase 1; Q99873; recombinant PRMT1, activity-based probe fluorescence polarization; inhibition, % at 2.79 µM; 370,000 compounds, 1.3% hits; AID 652257;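 active = inhibition above about 21% made by adding two undisclosed values, limit read from the data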
MBD2 DNA inh: blocks human MBD2 binding to methylated DNA; TR-FRET, MBD2 binding to methylated oligonucleotide; 370,000 compounds, 0.31% hits; Q9UBB5; inhibition, % at 4.4 µM; AID 686964; in the data active = inhibition above about 13%
SIAE inh conf: human SIAE inhibition, confirmation; shares compounds with SIAE inh; SIAE FP-Rh activity-based probe, fluorescence polarization; inhibition, % at 9.66 µM; 2,300 compounds, 13% hits; AID 1117263;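 active = mean inhibition of the replicates above the hit cutoff set in the primary screen, cut at about 17% in these data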;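 note: inhibitors lower polarization as more probe stays unbound to SIAE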
Hits are given with their value.

Results for Cc1ccc(NS(=O)(=O)c2cccc(C(=O)NNC(=O)NC3CCCCC3)c2)c(C)c1 ?
UHRF1 binding: inactive; LEDGF integ inh: inactive; TDP2 inh: inactive; SIAE inh: 18; PRMT1 FP inh: inactive; MBD2 DNA inh: inactive; SIAE inh conf: inactive

What do the screens show for `CS(=O)(=O)N1CCN(c2ccc(NC(=S)NC(=O)c3ccccc3[N+](=O)[O-])cc2)CC1`?
UHRF1 binding: inactive; LEDGF integ inh: inactive; TDP2 inh: inactive; SIAE inh: 20; PRMT1 FP inh: inactive; MBD2 DNA inh: inactive; SIAE inh conf: inactive

How did CC1CCN(c2ccc(S(=O)(=O)N3CCC(C)CC3)cc2N)CC1 do in these assays?
UHRF1 binding: inactive; LEDGF integ inh: inactive; TDP2 inh: inactive; SIAE inh: inactive; PRMT1 FP inh: inactive; MBD2 DNA inh: inactive

Results for CCOC(=O)CC1=C(C(=O)OCC)C(c2cccnc2)C(C#N)=C(N)O1 (stereo not drawn) ?
UHRF1 binding: inactive; LEDGF integ inh: inactive; TDP2 inh: inactive; SIAE inh: 17; PRMT1 FP inh: inactive; MBD2 DNA inh: inactive; SIAE inh conf: inactive

What do the screens show for `COc1ccccc1Nc1nnc(SCC(=O)NC2CC2)s1`?
UHRF1 binding: inactive; LEDGF integ inh: inactive; TDP2 inh: inactive; SIAE inh: 17.5; PRMT1 FP inh: inactive; MBD2 DNA inh: inactive; SIAE inh conf: inactive

Results for O=C(OCC(=O)c1c[nH]c2ccccc12)c1cncc(Br)c1 ?
UHRF1 binding: inactive; LEDGF integ inh: inactive; TDP2 inh: inactive; SIAE inh: inactive; PRMT1 FP inh: inactive; MBD2 DNA inh: inactive

What do the screens show for `COc1ccc(NC(=O)Cc2ccsc2)c(OC)c1`?
UHRF1 binding: inactive; LEDGF integ inh: inactive; TDP2 inh: inactive; SIAE inh: 18; PRMT1 FP inh: inactive; MBD2 DNA inh: inactive; SIAE inh conf: inactive

How did C#CCN1CC(N(C)CCOC(=O)CSc2ccccc2)CS1(=O)=O (stereo not drawn) do in these assays?
UHRF1 binding: inactive; LEDGF integ inh: inactive; TDP2 inh: inactive; SIAE inh: inactive; PRMT1 FP inh: inactive; MBD2 DNA inh: inactive

What do the screens show for `COCCNC(=O)/C(C#N)=C/c1c(N2CCN(C)CC2)nc2c(C)cccn2c1=O`?
UHRF1 binding: inactive; LEDGF integ inh: inactive; TDP2 inh: inactive; SIAE inh: inactive; PRMT1 FP inh: inactive; MBD2 DNA inh: inactive

Results for COCCN(CCOC)C(=S)Nc1cc(S(=O)(=O)N(C)C)ccc1C ?
UHRF1 binding: inactive; LEDGF integ inh: inactive; TDP2 inh: inactive; SIAE inh: 20; PRMT1 FP inh: inactive; MBD2 DNA inh: inactive; SIAE inh conf: inactive

What do the screens show for `Cc1ccc(NC(=O)CSc2nccn2Cc2ccccc2)cc1C`?
UHRF1 binding: inactive; LEDGF integ inh: inactive; TDP2 inh: inactive; SIAE inh: 18; PRMT1 FP inh: inactive; MBD2 DNA inh: inactive; SIAE inh conf: inactive

What do the screens show for `CNC(=O)CCc1nc(-c2ccc(C(C)C)cc2)no1`?
UHRF1 binding: inactive; LEDGF integ inh: inactive; TDP2 inh: inactive; SIAE inh: inactive; PRMT1 FP inh: inactive; MBD2 DNA inh: inactive

How did CCCCNC(=O)C[C@@H]1C[C@@]2(C(=O)OC)CCCCC=C2N(Cc2ccccc2)C1=O do in these assays?
UHRF1 binding: inactive; LEDGF integ inh: inactive; TDP2 inh: inactive; SIAE inh: 22; PRMT1 FP inh: inactive; MBD2 DNA inh: inactive; SIAE inh conf: inactive

How did CCO/C=C/C(O)(CNC(=O)c1ccc(C(C)(C)C)cc1)C(F)(F)F (stereo not drawn) do in these assays?
UHRF1 binding: inactive; LEDGF integ inh: inactive; TDP2 inh: inactive; SIAE inh: 59.6; PRMT1 FP inh: inactive; MBD2 DNA inh: inactive; SIAE inh conf: inactive

What do the screens show for `C[C@@H]1OC(c2ccccc2)N(C)[C@H]2C[C@H]3c4[nH]c5cccc(-c6ccccc6)c5c4CCN3C[C@@H]12` (stereo partly drawn)?
UHRF1 binding: inactive; LEDGF integ inh: inactive; TDP2 inh: inactive; SIAE inh: inactive; PRMT1 FP inh: inactive; MBD2 DNA inh: inactive

Results for CCN1C(=O)/C(=C2\SC(=S)N(CCCOC)C2=O)c2ccccc21 ?
UHRF1 binding: inactive; LEDGF integ inh: inactive; TDP2 inh: inactive; SIAE inh: inactive; PRMT1 FP inh: inactive; MBD2 DNA inh: inactive

How did COc1ccc(OC)c(S(=O)(=O)N2CCC(c3cn4ccccc4n3)CC2)c1 do in these assays?
UHRF1 binding: inactive; LEDGF integ inh: inactive; TDP2 inh: inactive; SIAE inh: inactive; PRMT1 FP inh: inactive; MBD2 DNA inh: inactive

What do the screens show for `Cc1ccc(C(=O)n2ccc3ccc(-c4ccc5ccn(Cc6ccc(C#N)cc6)c5c4)cc32)cc1`?
UHRF1 binding: inactive; LEDGF integ inh: inactive; TDP2 inh: inactive; SIAE inh: inactive; PRMT1 FP inh: inactive; MBD2 DNA inh: inactive

How did Cc1ccc(NS(=O)(=O)c2ccc(N3CCN(c4ccc(O)cc4)CC3)c([N+](=O)[O-])c2)c(C)c1 do in these assays?
UHRF1 binding: inactive; LEDGF integ inh: inactive; TDP2 inh: inactive; SIAE inh: 17.9; PRMT1 FP inh: inactive; MBD2 DNA inh: inactive; SIAE inh conf: inactive

What do the screens show for `Cc1ccc(-c2ccccc2NC(=O)CS(=O)CC(=O)Nc2ccc(C)c(Cl)c2)o1` (stereo not drawn)?
UHRF1 binding: inactive; LEDGF integ inh: inactive; TDP2 inh: inactive; SIAE inh: 45; PRMT1 FP inh: 52; MBD2 DNA inh: inactive; SIAE inh conf: inactive

How did COc1ccc(O)c(/C=N/Nc2nc(C)cc(-c3ccccc3)n2)c1 do in these assays?
UHRF1 binding: inactive; LEDGF integ inh: inactive; TDP2 inh: inactive; SIAE inh: 21.6; PRMT1 FP inh: inactive; MBD2 DNA inh: inactive; SIAE inh conf: inactive

How did N#C/C(=C/c1ccc(N2CCCCC2)o1)C(=O)Nc1ccc2ccccc2c1 do in these assays?
UHRF1 binding: inactive; LEDGF integ inh: inactive; TDP2 inh: inactive; SIAE inh: 21; PRMT1 FP inh: inactive; MBD2 DNA inh: inactive; SIAE inh conf: inactive

Results for CCOC(=O)CN1C(=O)S/C(=C/c2ccco2)C1=O ?
UHRF1 binding: inactive; LEDGF integ inh: inactive; TDP2 inh: inactive; SIAE inh: inactive; PRMT1 FP inh: inactive; MBD2 DNA inh: inactive

What do the screens show for `CC(=O)Nc1ccc(N/C=C/C(=O)c2ccco2)cc1`?
UHRF1 binding: inactive; LEDGF integ inh: inactive; TDP2 inh: inactive; SIAE inh: inactive; PRMT1 FP inh: inactive; MBD2 DNA inh: inactive

How did CCN(CC)CCn1c(SCC(=O)NCc2ccco2)nc2c(sc3ccccc32)c1=O do in these assays?
UHRF1 binding: inactive; LEDGF integ inh: inactive; TDP2 inh: inactive; SIAE inh: inactive; PRMT1 FP inh: inactive; MBD2 DNA inh: inactive

What do the screens show for `CCOC(=O)CN1CC23C=CC(O2)C(C(=O)Nc2cc(OC)ccc2OC)C3C1=O` (stereo not drawn)?
UHRF1 binding: inactive; LEDGF integ inh: inactive; TDP2 inh: inactive; SIAE inh: 17; PRMT1 FP inh: inactive; MBD2 DNA inh: inactive; SIAE inh conf: inactive
